From ChEMBL document CHEMBL6134766, “Design, synthesis, and evaluation of benzhydrylpiperazine-based novel dual COX-2/5-LOX inhibitors with anti-inflammatory and anti-cancer activity” (RSC Med Chem, 2025)
Activity calls are given as the source filed them. The rule behind the calls is not given here.

How the values were obtained:
[1] = Toxicity in fasting Wistar rat assessed as ulceration at 10 mg/kg, po via gavage treated for 3 days consecutively by H and E staining based analysis (reference value: 0 %); type: organism-based; conditions: in vivo, 72 h, time 3 day
Outline: (§1)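 Fasted rats, n = 6/group, gavaged once daily for 3 days in 0.3% Na CMC (vehicle control 0.3% CMC); killed under anaesthesia 6 h after day-3 dose; stomachs saline-washed, mucosa examined with hand lens; ulcer score, index and % ulceration by reported scoring; some stomachs formalin-fixed, H&E stained.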

Rattus norvegicus [2] = assay: Anti-inflammatory activity in carrageenan-induced paw edema Wistar rat model assessed as decrease in TNF-alpha level in paw tissue at 5 to 20 mg/kg, po measured for 6 hrs by ELISA; type: functional, organism-based; conditions: dose 5-20 mg/kg
Outline: (§2)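 Paw tissue taken from carrageenan-edema rats dosed orally at 5, 10 or 20 mg kg−1. Tissue rinsed in PBS pH 7.4, minced, homogenized, filtered and centrifuged at 2000 rpm for 20 min at 4 °C. Supernatant assayed by ELISA for PGE2, IL-6, TNF-α and IL-10. Data as mean ± SD.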

Rattus norvegicus [3] = assay: Anti-inflammatory activity in carrageenan-induced paw edema Wistar rat model assessed as swelling thickness of paw at 10 mg/kg, po measured immediately by digital vernier caliper (reference value: 3.48 +/- 0.21 millimeter); type: functional
Rattus norvegicus [4] = assay: Anti-inflammatory activity in carrageenan-induced paw edema Wistar rat model assessed as increase in IL-10 level in paw tissue at 5 to 20 mg/kg, po measured for 6 hrs by ELISA; type: functional, organism-based; conditions: dose 5-20 mg/kg; outline: as §2
Rattus norvegicus [5] = assay: Anti-inflammatory activity in arachidonic acid-induced paw edema Wistar rat model assessed as protection against swelling thickness of paw at 20 mg/kg, po measured after 1 hr by digital vernier caliper (reference value: 0 %); type: functional
Rattus norvegicus [6] = assay: Analgesic activity in acetic acid-induced pain Wistar rat model assessed as number of writhing at 20 mg/kg, po pretreated for 30 mins followed by acetic acid treatment measured for 30 mins by writhing test (reference value: 40.33 +/- 3.01); type: functional; conditions: 0.5 h
[7] = Toxicity in Wistar rat assessed as change in serum urea level at 20 mg/kg, po; type: organism-based; conditions: in vivo
Outline: (§3)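 Rats dosed orally in 0.3% Na CMC; retro-orbital blood clotted at room temperature, serum separated at 2000 rpm, 20 min, 4 °C; ALT, AST, creatinine and urea by commercial kits; n = 6 per group, mean ± SD; Tukey test after repeated-measures one-way ANOVA.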

Rattus norvegicus [8] = assay: Anti-inflammatory activity in carrageenan-induced paw edema Wistar rat model assessed as swelling thickness of paw at 10 mg/kg, po measured after 1 hr by digital vernier caliper (reference value: 8.47 +/- 0.25 millimeter); type: functional
Rattus norvegicus [9] = assay: Anti-inflammatory activity in carrageenan-induced paw edema Wistar rat model assessed as swelling thickness of paw at 5 mg/kg, po measured immediately by digital vernier caliper (reference value: 3.48 +/- 0.21 millimeter); type: functional
Rattus norvegicus [10] = assay: Anti-inflammatory activity in carrageenan-induced paw edema Wistar rat model assessed as swelling thickness of paw at 20 mg/kg, po measured after 3 hrs by digital vernier caliper (reference value: 8.56 +/- 0.45 millimeter); type: functional
Gastric mucosa = assay: Antioxidant activity in gastric mucosal tissue in Wistar rat assessed as increase in SOD level at 20 mg/kg, po; type: functional, organism-based
Outline: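 Gastric tissue from fasted rats (dosed orally once daily for 3 days in 0.3% Na CMC) homogenized in cold PBS pH 7.4, centrifuged 1000 rpm, 10 min, 4 °C; protein by Bradford; SOD measured in supernatant per reported procedure.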

[11] = Toxicity in Wistar rat assessed as change in serum creatinine level at 20 mg/kg, po; type: organism-based; conditions: in vivo; outline: as §3
Rattus norvegicus [12] = assay: Anti-inflammatory activity in carrageenan-induced paw edema Wistar rat model assessed as swelling thickness of paw at 10 mg/kg, po measured after 3 hrs by digital vernier caliper (reference value: 8.56 +/- 0.45 millimeter); type: functional
[13] = Toxicity in fasting Wistar rat assessed as ulcer index at 5 mg/kg, po via gavage treated for 3 days consecutively by H and E staining based analysis (reference value: 0); type: organism-based; conditions: in vivo, 72 h, time 3 day; outline: as §1
Rattus norvegicus [14] = assay: Anti-inflammatory activity in carrageenan-induced paw edema Wistar rat model assessed as swelling thickness of paw at 10 mg/kg, po measured after 4 hrs by digital vernier caliper (reference value: 8.36 +/- 0.78 millimeter); type: functional
Rattus norvegicus [15] = assay: Anti-inflammatory activity in carrageenan-induced paw edema Wistar rat model assessed as swelling thickness of paw at 20 mg/kg, po measured after 1 hr by digital vernier caliper (reference value: 8.47 +/- 0.25 millimeter); type: functional
Rattus norvegicus [16] = assay: Anti-inflammatory activity in carrageenan-induced paw edema Wistar rat model assessed as swelling thickness of paw at 5 mg/kg, po measured after 5 hrs by digital vernier caliper (reference value: 8.47 +/- 0.32 millimeter); type: functional
Rattus norvegicus [17] = assay: Anti-inflammatory activity in arachidonic acid-induced paw edema Wistar rat model assessed as swelling thickness of paw at 5 mg/kg, po measured after 1 hr by digital vernier caliper (reference value: 6.51 +/- 0.37 millimeter); type: functional
Rattus norvegicus [18] = assay: Anti-inflammatory activity in carrageenan-induced paw edema Wistar rat model assessed as swelling thickness of paw at 5 mg/kg, po measured after 2 hrs by digital vernier caliper (reference value: 8.65 +/- 0.53 millimeter); type: functional
Rattus norvegicus [19] = assay: Anti-inflammatory activity in carrageenan-induced paw edema Wistar rat model assessed as swelling thickness of paw at 10 mg/kg, po measured after 2 hrs by digital vernier caliper (reference value: 8.65 +/- 0.53 millimeter); type: functional
Rattus norvegicus [20] = assay: Anti-inflammatory activity in arachidonic acid-induced paw edema Wistar rat model assessed as protection against swelling thickness of paw at 5 mg/kg, po measured after 1 hr by digital vernier caliper (reference value: 0 %); type: functional
Rattus norvegicus [21] = assay: Anti-inflammatory activity in carrageenan-induced paw edema Wistar rat model assessed as swelling thickness of paw at 5 mg/kg, po measured after 1 hr by digital vernier caliper (reference value: 8.47 +/- 0.25 millimeter); type: functional
[22] = Toxicity in fasting Wistar rat assessed as ulcer index at 10 mg/kg, po via gavage treated for 3 days consecutively by H and E staining based analysis (reference value: 0); type: organism-based; conditions: in vivo, 72 h, time 3 day; outline: as §1
Rattus norvegicus [23] = assay: Anti-inflammatory activity in arachidonic acid-induced paw edema Wistar rat model assessed as protection against swelling thickness of paw at 10 mg/kg, po measured after 1 hr by digital vernier caliper (reference value: 0 %); type: functional
[24] = Toxicity in fasting Wistar rat assessed as ulceration at 20 mg/kg, po via gavage treated for 3 days consecutively by H and E staining based analysis (reference value: 0 %); type: organism-based; conditions: in vivo, 72 h, time 3 day; outline: as §1
Rattus norvegicus [25] = assay: Anti-inflammatory activity in carrageenan-induced paw edema Wistar rat model assessed as swelling thickness of paw at 5 mg/kg, po measured after 3 hrs by digital vernier caliper (reference value: 8.56 +/- 0.45 millimeter); type: functional
Rattus norvegicus [26] = assay: Anti-inflammatory activity in carrageenan-induced paw edema Wistar rat model assessed as swelling thickness of paw at 5 mg/kg, po measured after 6 hrs by digital vernier caliper (reference value: 8.33 +/- 0.42 millimeter); type: functional
Rattus norvegicus [27] = assay: Anti-inflammatory activity in carrageenan-induced paw edema Wistar rat model assessed as swelling thickness of paw at 10 mg/kg, po measured after 5 hrs by digital vernier caliper (reference value: 8.47 +/- 0.32 millimeter); type: functional

Row | SMILES | Activity [1] | Activity (Rattus norvegicus [2]) | Activity (Rattus norvegicus [3]) | Activity (Rattus norvegicus [4]) | Activity (Rattus norvegicus [5]) | Activity (Rattus norvegicus [6]) | Activity [7] | Activity (Rattus norvegicus [8]) | Activity (Rattus norvegicus [9]) | Activity (Rattus norvegicus [10]) | Activity (Gastric mucosa) | Activity [11] | Activity (Rattus norvegicus [12]) | UI [13] | Activity (Rattus norvegicus [14]) | Activity (Rattus norvegicus [15]) | Activity (Rattus norvegicus [16]) | Activity (Rattus norvegicus [17]) | Activity (Rattus norvegicus [18]) | Activity (Rattus norvegicus [19]) | also measured
1 | Clc1ccc(-c2nnc(CN3CCN(C(c4ccccc4)c4ccc(Cl)cc4)CC3)o2)cc1 (stereo unspecified) | 1.38% | Active | 3.21 mm | Active | 70.21% | 17.83 | Non-toxic | 5.15 mm | 3.51 mm | 3.41 mm | Active | Non-toxic | 3.47 mm | 0 | 3.32 mm | 5.12 mm | 3.98 mm | 2.86 mm | 5.63 mm | 3.96 mm | Activity (Rattus norvegicus [20]): 56.12%; Activity (Rattus norvegicus [21]): 6.18 mm; UI [22]: 2.083; Activity (Rattus norvegicus [23]): 69.22%; Activity [24]: 1.25%; Activity (Rattus norvegicus [25]): 4.67 mm; Activity (Rattus norvegicus [26]): 4.14 mm; Activity (Rattus norvegicus [27]): 3.29 mm
2 | O=[N+]([O-])c1ccc(-c2nnc(CN3CCN(C(c4ccccc4)c4ccc(Cl)cc4)CC3)o2)cc1 (stereo unspecified) | 4.85% | Active | 3.44 mm | Active | 64.36% | 20.33 | Non-toxic | 5.32 mm | 3.59 mm | 4.54 mm | Active | Non-toxic | 4.41 mm | 1.041 | 3.88 mm | 5.16 mm | 4.22 mm | 2.92 mm | 5.25 mm | 4.55 mm | Activity (Rattus norvegicus [20]): 55.22%; Activity (Rattus norvegicus [21]): 5.74 mm; UI [22]: 3.125; Activity (Rattus norvegicus [23]): 62.33%; Activity [24]: 4.86%; Activity (Rattus norvegicus [25]): 4.87 mm; Activity (Rattus norvegicus [26]): 4.14 mm; Activity (Rattus norvegicus [27]): 3.76 mm
